Experiments:
[1] = AUC(0 to infinity) in adult fed Sprague-Dawley rat at 30 mg/kg, po administered as water solution by HPLC-tandem mass spectrometry; format: ADME, organism-based; design: time infinity, dose 30 mg/kg, route oral; conditions: plasma
Procedure, shortened: (§1)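 Sprague-Dawley males, 7-8 weeks, 243-283 g, jugular-cannulated, 3 days' recovery; fed (chow ad libitum). Single oral dose of 30 mg/kg (free base) at 10 ml/kg; 3 rats/group. Jugular blood taken at 0.25-24 h into K2EDTA with dichlorvos, kept on ice. Plasma analysed by validated LC-MS/MS (0.1-500 μg/l). Noncompartmental analysis; AUC by linear trapezoid, AUC0-∞ extrapolated using λz.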

[2] = AUC(0 to 6 hrs) in adult fasted Sprague-Dawley rat at 30 mg/kg, po administered as water solution by HPLC-tandem mass spectrometry; format: ADME, organism-based; design: time < 6 hr, dose 30 mg/kg, route oral; conditions: plasma
Procedure, shortened: (§2)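 Adult male Sprague-Dawley rats (243-283 g), jugular-cannulated, fasted from 6 h before dosing through the 6-h study. Given 30 mg/kg orally (free base) at 10 ml/kg, n=3/group. Blood sampled at 0.25-6 h into K2EDTA with dichlorvos esterase inhibitor. Plasma assayed by LC-MS/MS (0.1-500 μg/l). Noncompartmental analysis: linear-trapezoid AUC; infinity extrapolation via log-linear terminal λz.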

[3] = Renal clearance in healthy human at 150 mg, po administered as single dose by HPLC-tandem mass spectrometry under fed conditions; format: ADME, organism-based, Kidney; conditions: in vivo
Procedure, shortened: (§3)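 Open-label crossover food-effect study in 18 healthy volunteers (9 male, 9 female, mean age 26). Each received a single 150 mg oral dose of the marketed formulation, once fasting from midnight and once after a high-fat, high-calorie breakfast, separated by a 7–10 day washout. Plasma and urine were collected over 0–72 h and assayed by HPLC-MS/MS for oseltamivir and carboxylate.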

[4] = AUC(0 to 5 hrs) in juvenile fasted Sprague-Dawley rat at 30 mg/kg, po administered as solution in bovine milk by HPLC-tandem mass spectrometry; format: ADME, organism-based; design: time < 5 hr, dose 30 mg/kg, route oral; conditions: in vivo
Procedure, shortened: (§4)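 7-day-old Sprague-Dawley pups (9.7-18.9 g, both sexes), 15 per group. Given 30 mg/kg by oral gavage (10 ml/kg); breast-fed pups stayed with dams, fasted pups were removed 8 h before dosing. Blood taken by cardiac puncture under isoflurane at 0.25, 0.5, 1, 2 and 5 h, n=3 per time point (composite design). Dichlorvos-treated plasma assayed by LC-MS/MS; AUC0-5h by noncompartmental analysis.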

[5] = Terminal half life in healthy human at 150 mg, po administered as single dose by HPLC-tandem mass spectrometry under fasting conditions; format: ADME, organism-based; conditions: in vivo, read-out: beta t1/2 (converted); procedure, shortened: as §3
[6] = AUC(0 to 5 hrs) in juvenile fasted Sprague-Dawley rat at 30 mg/kg, po administered as water solution by HPLC-tandem mass spectrometry; format: ADME, organism-based; design: time < 5 hr, dose 30 mg/kg, route oral; conditions: plasma; procedure, shortened: as §4
[7] = Tmax in adult fasted Sprague-Dawley rat at 30 mg/kg, po administered as water solution by HPLC-tandem mass spectrometry; format: ADME, organism-based; design: dose 30 mg/kg, route oral; conditions: in vivo
Procedure, shortened: (§5)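 Male Sprague-Dawley rats (7–8 weeks, 243–283 g) had jugular-vein cannulas and 3 days' recovery. Fasting ran from 6 h predose through the 6 h study. Three rats per vehicle received 30 mg/kg oral (10 ml/kg). Blood was sampled 0.25–6 h into K2EDTA tubes with dichlorvos. Plasma was assayed by HPLC-MS/MS (0.1–500 µg/l). Tmax was read graphically (noncompartmental).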

[8] = Drug uptake in CHOK1 cells expressing human PEPT1 at 5 to 100 uM after 10 mins by HPLC coupled with radiodetection analysis; format: ADME, cell-based, Cricetulus griseus; conditions: chinese hamster, cho-k1, 10 min
[9] = Tmax in adult fed Sprague-Dawley rat at 30 mg/kg, po administered as 125 mM aqueous Gly-Sar solution by HPLC-tandem mass spectrometry; format: ADME, organism-based; design: dose 30 mg/kg, route oral; conditions: in vivo
Procedure, shortened: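 Cannulated adult male Sprague-Dawley rats with chow ad libitum, 3 per vehicle, were given oral 30 mg/kg (10 ml/kg). Plasma analysis was by HPLC-MS/MS, with Tmax taken graphically from concentration-time profiles.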

[10] = Drug uptake in CHOK1 cells incubated for 30s to 15 mins by HPLC coupled with radiodetection analysis; format: ADME, cell-based, Cricetulus griseus; conditions: chinese hamster, cho-k1, 0.25 h
Procedure, shortened: (§6)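 Accumulation of [14C]oseltamivir or its carboxylate in CHO-PEPT1 versus CHO-K1 cells. Conditions varied: KH buffer (with MES) or Hanks' balanced salt solution, pH 5 or 6 readjusted after substrate addition, 30 s to 15 min at 37°C. Uptake was quenched with ice-cold PBS-BSA, followed by Triton X-100 lysis, scintillation counting, and BCA protein normalization. HPLC-radiodetection checked ester stability.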

[11] = Cmax in adult fed Sprague-Dawley rat at 30 mg/kg, po administered as water solution by HPLC-tandem mass spectrometry; format: ADME, organism-based; design: dose 30 mg/kg, route oral; conditions: in vivo
Procedure, shortened: (§7)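 Adult cannulated Sprague-Dawley rats, fasted (from 6 h predose) or fed, dosed orally at 30 mg/kg (10 ml/kg), 3 per group. Serial jugular plasma with dichlorvos stabilisation, measured by LC-MS/MS. Cmax read graphically from the concentration-time profile.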

[12] = Drug uptake in CHOK1 cells at 5 to 100 uM after 10 mins by HPLC coupled with radiodetection analysis; format: ADME, cell-based, Cricetulus griseus; conditions: chinese hamster, cho-k1, 10 min
[13] = Tmax in adult fasted Sprague-Dawley rat at 30 mg/kg, po administered as 125 mM aqueous Gly-Sar solution by HPLC-tandem mass spectrometry; format: ADME, organism-based; design: dose 30 mg/kg, route oral; conditions: in vivo; procedure, shortened: as §5
[14] = Tmax in juvenile fasted Sprague-Dawley rat at 30 mg/kg, po administered as water solution by HPLC-tandem mass spectrometry; format: ADME, organism-based; design: dose 30 mg/kg, route oral; conditions: in vivo
Procedure, shortened: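 Seven-day-old Sprague-Dawley pups, males and females, 15 per group, were gavaged with 30 mg/kg (10 ml/kg). Breast-fed pups stayed with their dams; fasted pups were removed from 8 h predose through 5 h. Cardiac blood was drawn under isoflurane at 0.25, 0.5, 1, 2 and 5 h (composite, n=3/time point), with dichlorvos added. Plasma was analyzed by HPLC-MS/MS and Tmax read graphically.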

[15] = Cmax in adult fasted Sprague-Dawley rat at 30 mg/kg, po administered as solution in bovine milk by HPLC-tandem mass spectrometry; format: ADME, organism-based; design: dose 30 mg/kg, route oral; conditions: in vivo; procedure, shortened: as §7
[16] = Renal clearance in healthy human at 150 mg, po administered as single dose by HPLC-tandem mass spectrometry under fasting conditions; format: ADME, organism-based, Kidney; conditions: in vivo; procedure, shortened: as §3
[17] = AUC(0 to 6 hrs) in adult fed Sprague-Dawley rat at 30 mg/kg, po administered as solution in bovine milk by HPLC-tandem mass spectrometry; format: ADME, organism-based; design: time < 6 hr, dose 30 mg/kg, route oral; conditions: in vivo; procedure, shortened: as §1
[18] = Drug uptake in CHOK1 cells expressing human PEPT1 at pH 6 by HPLC coupled with radiodetection analysis; format: ADME, cell-based, Cricetulus griseus; conditions: chinese hamster, cho-k1, pH 6; procedure, shortened: as §6
[19] = AUC(0 to 6 hrs) in adult fasted Sprague-Dawley rat at 30 mg/kg, po administered as solution in bovine milk by HPLC-tandem mass spectrometry; format: ADME, organism-based; design: time < 6 hr, dose 30 mg/kg, route oral; conditions: in vivo; procedure, shortened: as §2
[20] = AUC(0 to 24 hrs) in adult fed Sprague-Dawley rat at 30 mg/kg, po administered as water solution by HPLC-tandem mass spectrometry; format: ADME, organism-based; design: time < 24 hr, dose 30 mg/kg, route oral; conditions: plasma; procedure, shortened: as §1
[21] = Tmax in healthy human at 150 mg, po administered as single dose by HPLC-tandem mass spectrometry under fasting conditions; format: ADME, organism-based; conditions: in vivo; procedure, shortened: as §3
[22] = AUC(0 to 24 hrs) in adult fed Sprague-Dawley rat at 30 mg/kg, po administered as solution in bovine milk by HPLC-tandem mass spectrometry; format: ADME, organism-based; design: time < 24 hr, dose 30 mg/kg, route oral; conditions: in vivo; procedure, shortened: as §1
[23] = Cmax in juvenile fasted Sprague-Dawley rat at 30 mg/kg, po administered as 125 mM aqueous Gly-Sar solution by HPLC-tandem mass spectrometry; format: ADME, organism-based; design: dose 30 mg/kg, route oral; conditions: in vivo; procedure, shortened: as §4

AUC(0-inf) [1] [ng·h/mL]	AUC(0-t) at 6 h [2] [ng·h/mL]	CL renal [3] [mL/min]	AUC(0-t) at 5 h [4] [ng·h/mL]	half-life [5] [h]	AUC(0-t) at 5 h [6] [ng·h/mL]	Tmax [7] [h]	Drug uptake [8]	Tmax [9] [h]	Drug uptake [10]	Cmax [11] [ng/mL]	Drug uptake [12]	Tmax [13] [h]	Tmax [14] [h]	Cmax [15] [ng/mL]	CL renal [16] [mL/min]	AUC(0-t) at 6 h [17] [ng·h/mL]	Drug uptake [18]	AUC(0-t) at 6 h [19] [ng·h/mL]	AUC(0-t) at 24 h [20] [ng·h/mL]	Compound	further results
5290	5910	218	9260	6.87	12100	1.08	Active	1.42	Active	1110	Active	1.17	2	1630	223	4510	Active	5810	5280	CCC(CC)O[C@@H]1C=C(C(=O)O)C[C@H](N)[C@H]1NC(C)=O [OSELTAMIVIR CARBOXYLATE]	Tmax [21]: 4.37 h; AUC(0-t) at 24 h [22]: 6330 ng·h/mL; Cmax [23]: 2710 ng/mL
2510	2680	385	26900	1.61	29500	0.83	Active	0.66	Active	1270	Active	0.25	0.5	1630	340	2510	Active	3010	2510	CCOC(=O)C1=C[C@@H](OC(CC)CC)[C@H](NC(C)=O)[C@@H](N)C1 [OSELTAMIVIR]	Tmax [21]: 0.806 h; AUC(0-t) at 24 h [22]: 2800 ng·h/mL; Cmax [23]: 10400 ng/mL

— ChEMBL document CHEMBL3526035, “Role of the intestinal peptide transporter PEPT1 in oseltamivir absorption: in vitro and in vivo studies” (Drug Metab Dispos, 2012)
